According to PMC9159088 (Chemical Science, 2022):

Experiments:
[1] = target: T1, human Golgi α-mannosidase II (α-hGMII) (Homo sapiens, UniProt Q16706); experiment: 4-MU-based enzyme inhibition study, wild-type α-hGMII; type: biochemical; conditions: SI = (α-hLM Ki)/(α-hGMII Ki), Man-α-4MU substrate
T1 sequence (Q16706 1-1144): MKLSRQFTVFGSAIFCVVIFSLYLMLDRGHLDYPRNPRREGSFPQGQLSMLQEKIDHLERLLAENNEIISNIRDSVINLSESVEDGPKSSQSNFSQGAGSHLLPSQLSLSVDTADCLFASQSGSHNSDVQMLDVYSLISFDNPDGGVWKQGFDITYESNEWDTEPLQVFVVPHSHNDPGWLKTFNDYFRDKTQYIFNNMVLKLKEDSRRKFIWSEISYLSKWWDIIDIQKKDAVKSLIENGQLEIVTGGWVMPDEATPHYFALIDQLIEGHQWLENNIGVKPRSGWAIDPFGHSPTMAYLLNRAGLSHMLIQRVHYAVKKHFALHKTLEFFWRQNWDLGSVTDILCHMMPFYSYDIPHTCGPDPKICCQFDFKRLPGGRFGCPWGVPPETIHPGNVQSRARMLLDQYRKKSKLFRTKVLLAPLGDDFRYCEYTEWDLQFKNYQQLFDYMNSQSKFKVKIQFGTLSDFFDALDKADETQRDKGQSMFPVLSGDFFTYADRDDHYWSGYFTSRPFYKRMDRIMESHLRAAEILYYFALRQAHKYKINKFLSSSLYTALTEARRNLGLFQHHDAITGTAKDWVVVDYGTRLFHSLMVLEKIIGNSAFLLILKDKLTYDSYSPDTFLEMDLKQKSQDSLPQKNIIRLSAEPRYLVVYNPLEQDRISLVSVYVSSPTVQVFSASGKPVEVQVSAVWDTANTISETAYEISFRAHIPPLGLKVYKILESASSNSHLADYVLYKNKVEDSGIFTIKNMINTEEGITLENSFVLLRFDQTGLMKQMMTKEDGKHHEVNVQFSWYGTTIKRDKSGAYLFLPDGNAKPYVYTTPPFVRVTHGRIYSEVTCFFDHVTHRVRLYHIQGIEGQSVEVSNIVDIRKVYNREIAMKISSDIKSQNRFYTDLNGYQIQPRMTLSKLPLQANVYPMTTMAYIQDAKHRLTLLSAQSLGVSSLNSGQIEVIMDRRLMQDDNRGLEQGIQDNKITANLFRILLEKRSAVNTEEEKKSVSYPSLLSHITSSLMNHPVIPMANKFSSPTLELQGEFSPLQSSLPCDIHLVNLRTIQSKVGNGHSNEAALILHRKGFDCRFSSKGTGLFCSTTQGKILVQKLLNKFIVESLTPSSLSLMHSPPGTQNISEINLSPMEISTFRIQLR

α-hGMII = target: T2, α-hGMII (Homo sapiens, UniProt Q16706); experiment: Glycan-based; type: biochemical; conditions: SI = (α-hLM IC50)/(α-hGMII IC50), oligosaccharide substrates
T2 sequence (Q16706 1-1144): T1 sequence (Q16706 1-1144)
How it was run: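 The substrate for human Golgi α-mannosidase II was 2-aminobenzamide-labelled GlcNAcMan5GlcNAc2 (GlcNAcMan5-2AB), with LNnT-2AB as internal standard. Enzyme, substrate and test compound (0, 0.3, 0.1, 0.03 μM) were incubated 24 h at 37 °C. Remaining substrate was measured by UPLC fluorescence as the peak area ratio of substrate to internal standard. Ki was taken from a Lineweaver–Burk plot. SI used lysosomal α-mannosidase IC50, run the same way with Man5-2AB substrate and NA2-2AB standard.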

[2] = test system: human normal fibroblast (08C0015); experiment: Cell based selectivity assay; conditions: 08C0015, 24 h treatment
Serum biochemistry assay = type: in vivo, NOD-SCID mice; conditions: 30 mg kg−1 ip. twice a week
How it was run: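 Huh7 cells (5 × 106) implanted subcutaneously into left and right flanks of NOD-SCID mice. From day 7 after inoculation, test compound or reference drug given ip at 30 mg kg−1 twice a week for 34 days; bodyweight monitored. Serum AST, ALT, total bilirubin, creatinine and BUN measured for hepatorenal toxicity; significance set at P < 0.05.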

Huh7 xenograft tumors = experiment: Mice xenograft model of HCC; type: in vivo, NOD-SCID mice; conditions: 30 mg kg−1 ip. twice a week

Structure (SMILES)	SI: selectivity index [1]	SI: selectivity index (glycan based) (α-hGMII)	increase of relative intensity of overall Man2-9GlcNAc compared to the control group [2]	side effects (hepatotoxicity and nephrotoxicity) (Serum biochemistry assay)	signs of harm / body weight during treatment (Huh7 xenograft tumors)	tumor growth compared to the control (Huh7 xenograft tumors; P < 0.05)
O[C@H]1[C@H]2[C@H](O)CCCN2C[C@H]1O [sw, swainsonine]	4.6	5	about 5 fold			
CNC(=O)c1cc(Oc2ccc(NC(=O)Nc3ccc(Cl)c(C(F)(F)F)c3)cc2)ccn1 [Sorafenib, sorafenib]				no serious side effects including hepatotoxicity and nephrotoxicity were observed	neither mice injected with 8b-3 nor sorafenib exhibited signs of harm or decreased body weight	significant reduction in tumor growth
